Experimental data taken from ChEMBL document CHEMBL5260793, “Novel pyrazolo[3,4-d]pyrimidine with 4-(1H-benzimidazol-2-yl)-phenylamine as broad spectrum anticancer agents: Synthesis, cell based assay, topoisomerase inhibition, DNA intercalation and bovine serum albumin studies” (Eur J Med Chem, 2017).
Calls of active or inactive are those of the source. The calls are words filed in the database; no cut-off is given here.

How the values were obtained:
[1] = molecular target: DNA topoisomerase 2-alpha (Homo sapiens) (UniProt P11388); assay: Inhibition of human DNA topoisomerase II-alpha mediated supercoiled pHOT1 plasmid DNA relaxation at 100 uM incubated for 30 mins by ethidium bromide staining based agarose gel electrophoresis analysis
DNA topoisomerase 2-alpha (Homo sapiens), sequence (P11388 whole entry): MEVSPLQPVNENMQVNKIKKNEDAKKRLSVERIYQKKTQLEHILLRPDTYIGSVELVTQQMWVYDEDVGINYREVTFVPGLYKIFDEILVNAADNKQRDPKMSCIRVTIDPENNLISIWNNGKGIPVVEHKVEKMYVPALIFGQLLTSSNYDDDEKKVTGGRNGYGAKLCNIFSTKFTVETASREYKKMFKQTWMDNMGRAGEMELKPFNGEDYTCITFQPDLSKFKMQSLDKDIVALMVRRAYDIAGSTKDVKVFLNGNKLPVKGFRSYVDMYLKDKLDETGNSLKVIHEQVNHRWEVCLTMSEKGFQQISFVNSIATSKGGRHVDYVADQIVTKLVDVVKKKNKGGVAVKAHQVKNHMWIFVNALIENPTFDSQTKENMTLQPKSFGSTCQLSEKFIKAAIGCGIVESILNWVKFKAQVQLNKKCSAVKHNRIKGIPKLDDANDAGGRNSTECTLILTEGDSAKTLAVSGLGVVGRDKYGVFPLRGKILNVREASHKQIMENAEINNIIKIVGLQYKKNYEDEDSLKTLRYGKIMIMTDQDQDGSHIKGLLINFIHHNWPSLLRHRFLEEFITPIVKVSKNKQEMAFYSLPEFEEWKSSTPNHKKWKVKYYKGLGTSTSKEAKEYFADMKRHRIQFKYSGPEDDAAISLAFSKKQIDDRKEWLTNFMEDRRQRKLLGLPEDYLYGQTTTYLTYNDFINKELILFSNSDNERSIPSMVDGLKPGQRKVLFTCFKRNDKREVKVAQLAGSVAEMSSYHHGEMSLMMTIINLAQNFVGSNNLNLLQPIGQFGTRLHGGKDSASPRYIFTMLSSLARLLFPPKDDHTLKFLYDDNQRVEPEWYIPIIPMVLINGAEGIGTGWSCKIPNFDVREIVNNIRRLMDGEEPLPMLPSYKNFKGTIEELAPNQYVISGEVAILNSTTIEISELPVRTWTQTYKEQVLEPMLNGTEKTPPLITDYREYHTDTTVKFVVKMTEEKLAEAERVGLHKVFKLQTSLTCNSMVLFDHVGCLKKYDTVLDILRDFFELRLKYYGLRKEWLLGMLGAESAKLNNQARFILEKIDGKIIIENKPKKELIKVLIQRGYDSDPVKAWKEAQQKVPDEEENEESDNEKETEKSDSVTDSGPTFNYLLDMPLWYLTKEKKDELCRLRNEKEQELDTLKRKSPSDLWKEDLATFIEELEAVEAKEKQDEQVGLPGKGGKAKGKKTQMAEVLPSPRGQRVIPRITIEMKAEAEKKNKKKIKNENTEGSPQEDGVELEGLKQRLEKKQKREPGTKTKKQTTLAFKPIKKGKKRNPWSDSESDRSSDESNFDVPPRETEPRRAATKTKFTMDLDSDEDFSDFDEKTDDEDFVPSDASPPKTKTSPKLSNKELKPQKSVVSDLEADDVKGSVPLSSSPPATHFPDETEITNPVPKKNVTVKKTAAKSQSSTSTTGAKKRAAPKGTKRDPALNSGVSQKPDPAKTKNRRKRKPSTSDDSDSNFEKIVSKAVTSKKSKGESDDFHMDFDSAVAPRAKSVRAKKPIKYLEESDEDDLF
Method in brief: (§1)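 Reaction buffer: 50 mM Tris-Cl pH 8.0, 120 mM KCl, 10 mM MgCl2, 0.5 mM ATP, 0.5 mM DTT. Each reaction held 500 ng supercoiled pHOT1 and 1 U human Topo IIα, with compound at 10–100 μM, for 30 min at 37 °C. Reactions were stopped with glycerol/EDTA/bromophenol blue, run on 1% agarose in TBE, and stained with ethidium bromide. Etoposide 25 μM was the positive control.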

[2] = tested on: Calf thymus DNA; assay: Binding affinity to calf thymus DNA assessed as maximum absorption wavelength shift at pH 7.4 at 10 uM by UV-vis absorption spectroscopy; type: nucleic-acid assay; conditions: Bos taurus
Method in brief: (§2)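 Absorption titration at 300 K in a 1 cm cell, background subtracted. Compound was fixed (10 μM per legend; 20 μM in methods) with ct-DNA added up to 15–20 μM in 10 mM phosphate buffer, pH 7.4 (A260/A280 1.82). A buffer-addition control was run. K was taken from the 1/(Af−Aobs) vs 1/[DNA] fit.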

[3] = molecular target: DNA topoisomerase 2-alpha (Homo sapiens) (UniProt P11388); assay: Inhibition of human DNA topoisomerase II-alpha mediated supercoiled pHOT1 plasmid DNA relaxation at 50 uM incubated for 30 mins by ethidium bromide staining based agarose gel electrophoresis analysis; method in brief: as §1
[4] = molecular target: T1, DNA topoisomerase 1 (Homo sapiens) (UniProt P11387); assay: Inhibition of human DNA topoisomerase I mediated supercoiled pHOT1 plasmid DNA relaxation upto 100 uM incubated for 30 mins by ethidium bromide staining based agarose gel electrophoresis analysis
T1 sequence (whole entry): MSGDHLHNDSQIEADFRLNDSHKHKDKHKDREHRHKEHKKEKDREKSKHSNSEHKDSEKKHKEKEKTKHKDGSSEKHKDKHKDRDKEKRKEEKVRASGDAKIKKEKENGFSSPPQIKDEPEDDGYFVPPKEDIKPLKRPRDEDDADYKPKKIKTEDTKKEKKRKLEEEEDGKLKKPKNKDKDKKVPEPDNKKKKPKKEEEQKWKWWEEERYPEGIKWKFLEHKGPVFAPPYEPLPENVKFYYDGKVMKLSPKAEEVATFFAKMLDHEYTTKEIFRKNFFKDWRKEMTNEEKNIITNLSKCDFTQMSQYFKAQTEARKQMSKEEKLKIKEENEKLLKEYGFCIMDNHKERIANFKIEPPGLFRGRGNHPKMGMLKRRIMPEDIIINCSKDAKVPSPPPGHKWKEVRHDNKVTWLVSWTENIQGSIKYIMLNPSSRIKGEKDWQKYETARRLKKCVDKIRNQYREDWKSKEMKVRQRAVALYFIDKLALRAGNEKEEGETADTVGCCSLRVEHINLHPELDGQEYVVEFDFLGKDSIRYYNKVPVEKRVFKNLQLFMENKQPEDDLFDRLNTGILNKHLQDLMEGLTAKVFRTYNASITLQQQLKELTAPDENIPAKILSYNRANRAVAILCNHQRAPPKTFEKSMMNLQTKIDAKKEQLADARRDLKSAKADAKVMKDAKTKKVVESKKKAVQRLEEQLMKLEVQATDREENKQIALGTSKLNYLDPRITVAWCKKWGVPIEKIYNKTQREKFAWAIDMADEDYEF

[5] = molecular target: Albumin (Bos taurus, UniProt P02769); assay: Binding affinity to bovine serum albumin assessed as decrease in fluorescence intensity at pH 7.4 at 0 to 30 uM by fluorescence quenching method; conditions: cattle
Albumin, sequence (P02769 whole entry): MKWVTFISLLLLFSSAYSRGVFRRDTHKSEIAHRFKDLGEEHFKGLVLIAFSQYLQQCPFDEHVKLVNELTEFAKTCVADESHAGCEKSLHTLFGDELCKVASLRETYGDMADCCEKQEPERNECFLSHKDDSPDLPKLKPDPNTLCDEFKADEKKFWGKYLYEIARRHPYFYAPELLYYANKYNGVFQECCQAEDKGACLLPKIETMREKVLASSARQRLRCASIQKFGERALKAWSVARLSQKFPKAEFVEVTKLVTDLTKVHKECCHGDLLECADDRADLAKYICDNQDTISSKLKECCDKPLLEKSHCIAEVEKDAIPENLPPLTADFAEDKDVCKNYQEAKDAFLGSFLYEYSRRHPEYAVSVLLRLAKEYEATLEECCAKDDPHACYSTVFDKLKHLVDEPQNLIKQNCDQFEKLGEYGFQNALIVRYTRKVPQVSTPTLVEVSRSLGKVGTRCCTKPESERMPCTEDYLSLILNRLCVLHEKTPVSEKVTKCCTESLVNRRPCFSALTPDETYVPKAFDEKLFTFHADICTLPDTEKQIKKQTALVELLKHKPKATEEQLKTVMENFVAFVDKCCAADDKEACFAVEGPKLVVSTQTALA

[6] = molecular target: DNA topoisomerase 2-alpha (Homo sapiens) (UniProt P11388); assay: Inhibition of human DNA topoisomerase II-alpha mediated supercoiled pHOT1 plasmid DNA relaxation at 75 uM incubated for 30 mins by ethidium bromide staining based agarose gel electrophoresis analysis; method in brief: as §1
[7] = tested on: Calf thymus DNA; assay: Binding affinity to calf thymus DNA assessed as hypochromicity at pH 7.4 at 10 uM by UV-vis absorption spectroscopy; type: nucleic-acid assay; conditions: Bos taurus; method in brief: as §2
[8] = tested on: Panel leukemia (Carcinoma cell lines); assay: Anticancer activity against human Panel leukemia (Carcinoma cell lines) assessed as total growth inhibition incubated for 48 hrs by Sulphorhodamine B assay; type: functional
[9] = tested on: Panel leukemia (Carcinoma cell lines); assay: Anticancer activity against human Panel leukemia (Carcinoma cell lines) assessed as lethality incubated for 48 hrs by Sulphorhodamine B assay; type: functional
[10] = tested on: Panel breast (Carcinoma cell lines); assay: Anticancer activity against human Panel breast (Carcinoma cell lines) assessed as cell growth inhibition incubated for 48 hrs by Sulphorhodamine B assay; type: functional
Method in brief: (§3)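 NCI-60 five-dose screen. Cells in RPMI 1640 with 5% FBS and 2 mM L-glutamine were plated at 5,000–40,000 cells/well and held 24 h before dosing. Compounds came from DMSO stocks and were given at five concentrations (10-fold or ½-log dilutions) for 48 h at 37 °C. Adherent cells were TCA-fixed and stained with SRB; A515 was read. GI50 was set from growth = 50% and TGI from Ti = Tz, using Tz/C/Ti.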

[11] = tested on: Panel CNS (Carcinoma cell lines); assay: Anticancer activity against human Panel CNS (Carcinoma cell lines) assessed as cell growth inhibition incubated for 48 hrs by Sulphorhodamine B assay; type: functional; method in brief: as §3
[12] = Anticancer activity against human Non-small cell lung cancer cell line assessed as cell growth inhibition incubated for 48 hrs by Sulphorhodamine B assay; type: functional; method in brief: as §3
[13] = tested on: Panel colon (Carcinoma cell lines); assay: Anticancer activity against human Panel colon (Carcinoma cell lines) assessed as lethality incubated for 48 hrs by Sulphorhodamine B assay; type: functional
[14] = tested on: Panel prostate (Carcinoma cell lines); assay: Anticancer activity against human Panel prostate (Carcinoma cell lines) assessed as lethality incubated for 48 hrs by Sulphorhodamine B assay; type: functional
[15] = tested on: Panel melanoma (Carcinoma cell lines); assay: Anticancer activity against human Panel melanoma (Carcinoma cell lines) assessed as cell growth inhibition incubated for 48 hrs by Sulphorhodamine B assay; type: functional; method in brief: as §3
[16] = tested on: Panel prostate (Carcinoma cell lines); assay: Anticancer activity against human Panel prostate (Carcinoma cell lines) assessed as cell growth inhibition incubated for 48 hrs by Sulphorhodamine B assay; type: functional; method in brief: as §3
[17] = tested on: Panel colon (Carcinoma cell lines); assay: Anticancer activity against human Panel colon (Carcinoma cell lines) assessed as cell growth inhibition incubated for 48 hrs by Sulphorhodamine B assay; type: functional; method in brief: as §3
[18] = tested on: Panel ovarian (Carcinoma cell lines); assay: Anticancer activity against human Panel ovarian (Carcinoma cell lines) assessed as lethality incubated for 48 hrs by Sulphorhodamine B assay; type: functional
[19] = tested on: Panel breast (Carcinoma cell lines); assay: Anticancer activity against human Panel breast (Carcinoma cell lines) assessed as lethality incubated for 48 hrs by Sulphorhodamine B assay; type: functional; conditions: read-out: LC50 (the source's name)
[20] = tested on: Panel ovarian (Carcinoma cell lines); assay: Anticancer activity against human Panel ovarian (Carcinoma cell lines) assessed as total growth inhibition incubated for 48 hrs by Sulphorhodamine B assay; type: functional
[21] = tested on: Panel colon (Carcinoma cell lines); assay: Anticancer activity against human Panel colon (Carcinoma cell lines) assessed as total growth inhibition incubated for 48 hrs by Sulphorhodamine B assay; type: functional; method in brief: as §3
[22] = tested on: Panel melanoma (Carcinoma cell lines); assay: Anticancer activity against human Panel melanoma (Carcinoma cell lines) assessed as total growth inhibition incubated for 48 hrs by Sulphorhodamine B assay; type: functional; method in brief: as §3
[23] = tested on: Panel melanoma (Carcinoma cell lines); assay: Anticancer activity against human Panel melanoma (Carcinoma cell lines) assessed as lethality incubated for 48 hrs by Sulphorhodamine B assay; type: functional
[24] = tested on: Panel CNS (Carcinoma cell lines); assay: Anticancer activity against human Panel CNS (Carcinoma cell lines) assessed as lethality incubated for 48 hrs by Sulphorhodamine B assay; type: functional
[25] = tested on: Calf thymus DNA; assay: Displacement of Ethidium bromide from calf thymus DNA/EtBr complex assessed as decrease in fluorescent intensity by fluorescence based EtBr-displacement assay; type: nucleic-acid assay; conditions: Bos taurus
Method in brief: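 ct-DNA (0–20 μM) was pre-mixed with ethidium bromide, diluted from a 1 mM stock. Compound was then added in 2 μM steps up to 50 μM, with mixing after each addition. Emission was recorded with excitation at 480 nm.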

[26] = Anticancer activity against human Non-small cell lung cancer cell line assessed as lethality incubated for 48 hrs by Sulphorhodamine B assay; type: functional
[27] = tested on: Panel renal (Carcinoma cell lines); assay: Anticancer activity against human Panel renal (Carcinoma cell lines) assessed as total growth inhibition incubated for 48 hrs by Sulphorhodamine B assay; type: functional
[28] = tested on: Panel ovarian (Carcinoma cell lines); assay: Anticancer activity against human Panel ovarian (Carcinoma cell lines) assessed as cell growth inhibition incubated for 48 hrs by Sulphorhodamine B assay; type: functional; method in brief: as §3
[29] = tested on: Panel prostate (Carcinoma cell lines); assay: Anticancer activity against human Panel prostate (Carcinoma cell lines) assessed as total growth inhibition incubated for 48 hrs by Sulphorhodamine B assay; type: functional; method in brief: as §3
[30] = tested on: Panel breast (Carcinoma cell lines); assay: Anticancer activity against human Panel breast (Carcinoma cell lines) assessed as total growth inhibition incubated for 48 hrs by Sulphorhodamine B assay; type: functional; method in brief: as §3
[31] = Anticancer activity against human Non-small cell lung cancer cell line assessed as total growth inhibition incubated for 48 hrs by Sulphorhodamine B assay; type: functional; method in brief: as §3
[32] = tested on: Panel leukemia (Carcinoma cell lines); assay: Anticancer activity against human Panel leukemia (Carcinoma cell lines) assessed as cell growth inhibition incubated for 48 hrs by Sulphorhodamine B assay; type: functional; method in brief: as §3
[33] = tested on: Panel renal (Carcinoma cell lines); assay: Anticancer activity against human Panel renal (Carcinoma cell lines) assessed as lethality incubated for 48 hrs by Sulphorhodamine B assay; type: functional
[34] = tested on: Panel renal (Carcinoma cell lines); assay: Anticancer activity against human Panel renal (Carcinoma cell lines) assessed as cell growth inhibition incubated for 48 hrs by Sulphorhodamine B assay; type: functional; method in brief: as §3
[35] = tested on: Panel CNS (Carcinoma cell lines); assay: Anticancer activity against human Panel CNS (Carcinoma cell lines) assessed as total growth inhibition incubated for 48 hrs by Sulphorhodamine B assay; type: functional; method in brief: as §3

SMILES | inhibition [1] | Activity [2] [nm] | inhibition [3] | inhibition [4] | Activity [5] | inhibition [6] | Activity [7] | GI50 [10] [µM] | GI50 [11] [µM] | GI50 [12] [µM] | GI50 [15] [µM] | GI50 [16] [µM] | GI50 [17] [µM] | TGI [21] [µM] | TGI [22] [µM] | GI50 [28] [µM] | TGI [29] [µM] | TGI [30] [µM] | TGI [31] [µM] | GI50 [32] [µM] | other results
NCCNc1nc(Nc2ccc(-c3nc4ccccc4[nH]3)cc2)c2cn[nH]c2n1 | Active | 259 | Active | inactive | Active | Active | Active | – | – | – | – | – | – | – | – | – | – | – | – | – | –
c1ccc(CNc2nc(Nc3ccc(-c4nc5ccccc5[nH]4)cc3)c3cn[nH]c3n2)cc1 | Active | 264 | Active | inactive | Active | Active | Active | 2.04 | 2.96 | 2.54 | 1.85 | 2.56 | 2 | 5.12 | 4.29 | 2.52 | 9.43 | 5.85 | 8.99 | 2.67 | TGI [8]: 6.43 µM; LC50 [9]: > 100 µM; LC50 (lethal concentration, 50% cell kill) [13]: 34.7 µM; LC50 [14]: 41.8 µM; LC50 (concentration killing 50% of cells) [18]: 41.8 µM; CC50 [19]: 46.3 µM; TGI [20]: 7.83 µM; LC50 (lethal concentration 50) [23]: 19.3 µM; LC50 (concentration killing 50% of cells) [24]: 28.1 µM; Activity [25]: Active; LC50 (lethal concentration, 50% cell kill) [26]: 55.3 µM; TGI [27]: 6.16 µM; LC50 (50% lethal concentration) [33]: 31.2 µM; GI50 [34]: 2.3 µM; TGI [35]: 16.7 µM
CC[C@H](CO)Nc1nc(NCc2ccccc2)c2ncn(C(C)C)c2n1 [SELICICLIB] | – | – | – | – | – | – | – | 22.7 | 24.7 | 23.6 | 14.8 | 17.9 | 24.8 | 84.9 | 57.6 | 29.3 | 81.5 | 73 | 84.8 | 37.5 | GI50 [34]: 24.9 µM; TGI [35]: 82.2 µM
c1ccc2[nH]c(-c3ccc(Nc4nc(N5CCOCC5)nc5[nH]ncc45)cc3)nc2c1 | Active | 260 | Active | inactive | Active | Active | Active | – | – | – | – | – | – | – | – | – | – | – | – | – | –
c1ccc2[nH]c(-c3ccc(Nc4nc(N5CCCC5)nc5[nH]ncc45)cc3)nc2c1 | Active | 259 | Active | inactive | Active | Active | Active | 0.73 | 0.86 | 1.08 | 0.67 | 1.37 | 2.32 | 5.88 | 1.53 | 1.1 | 3.14 | 2.08 | 3.17 | 2.38 | TGI [8]: 6.7 µM; LC50 [9]: 31.8 µM; LC50 (lethal concentration, 50% cell kill) [13]: 2.23 µM; LC50 [14]: 20.6 µM; LC50 (concentration killing 50% of cells) [18]: 6.85 µM; CC50 [19]: 6.35 µM; TGI [20]: 2.73 µM; LC50 (lethal concentration 50) [23]: 4.32 µM; LC50 (concentration killing 50% of cells) [24]: 4.17 µM; Activity [25]: Active; LC50 (lethal concentration, 50% cell kill) [26]: 11.5 µM; TGI [27]: 2.67 µM; LC50 (50% lethal concentration) [33]: 7.04 µM; GI50 [34]: 1.22 µM; TGI [35]: 2.01 µM
